Test results: ChEMBL document CHEMBL3875221, “New N- and O-arylpiperazinylalkyl pyrimidines and 2-methylquinazolines derivatives as 5-HT7 and 5-HT1A receptor ligands: Synthesis, structure-activity relationships, and molecular modeling studies” (Bioorg Med Chem, 2017)

Key:
[1] = target: T1, 5-hydroxytryptamine receptor 1A (Homo sapiens, UniProt P08908); test: Displacement of [3H]-8-OH-DPAT from recombinant human 5-HT1A receptor expressed in CHOK1 cell membranes after 1 hr by liquid scintillation counting method; set-up: species or system CHO-K1
T1 sequence (P08908 whole entry): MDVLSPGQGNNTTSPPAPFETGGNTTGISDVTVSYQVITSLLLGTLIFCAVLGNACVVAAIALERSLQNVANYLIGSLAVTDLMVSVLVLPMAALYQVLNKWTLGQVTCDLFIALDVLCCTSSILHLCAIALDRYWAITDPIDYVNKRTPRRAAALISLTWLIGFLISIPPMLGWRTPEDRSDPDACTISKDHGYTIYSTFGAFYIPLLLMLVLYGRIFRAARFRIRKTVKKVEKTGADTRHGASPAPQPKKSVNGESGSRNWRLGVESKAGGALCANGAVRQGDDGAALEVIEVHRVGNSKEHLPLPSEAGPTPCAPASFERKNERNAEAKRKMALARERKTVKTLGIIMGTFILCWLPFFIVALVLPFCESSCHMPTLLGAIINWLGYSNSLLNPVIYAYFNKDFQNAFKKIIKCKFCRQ

[2] = target: T2, 5-hydroxytryptamine receptor 7 (Homo sapiens, UniProt P34969); test: Displacement of [3H]-5-HT from recombinant human 5-HT7A receptor expressed in CHOK1 cell membranes after 40 mins by liquid scintillation counting method; set-up: species or system CHO-K1
In short: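 Membranes (15 µg protein/sample) in 50 mM Tris-HCl pH 7.4 with 4 mM MgCl2, incubated 40 min at 27 °C with [3H]-5-HT (5 nM final). Nonspecific binding with 10 µM serotonin. Stopped by vacuum filtration on PEI-soaked GF/C filters, ice-cold Tris washes.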

[3] = target: T2, 5-hydroxytryptamine receptor 7; test: Antagonist activity at recombinant human 5-HT7 receptor expressed in HEK293 cells assessed as inhibition of 5-CT-induced increase in cAMP level at 10^-6M after 30 mins by TR-FRET assay relative to control; format: functional, cell-based
In short: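 Stably transfected HEK293 cells in stimulation buffer (HBSS, 5 mM HEPES, 0.5 mM IBMX, 0.1% BSA) exposed to 10 nM 5-CT with test ligand for 30 min at room temperature. Lysis with Eu-cAMP/ULight-anti-cAMP, 1 h, then TR-FRET readout of cAMP.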

[4] = target: T3, 5-hydroxytryptamine receptor 1A (Homo sapiens) (UniProt P08908); test: Antagonist activity at recombinant human 5-HT1A receptor expressed in HEK293 cells assessed as inhibition of 8-OH-DPAT-induced decrease in cAMP level at 10^-6M after 30 mins in presence of forskolin by TR-FRET assay relative to control; format: functional, cell-based
T3 sequence (whole entry): T1 sequence (P08908 whole entry)
In short: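 Stable HEK293 cells grown in DMEM with 10% dialysed FBS and G418, resuspended in HBSS/HEPES buffer with 0.5 mM IBMX and 0.1% BSA. Stimulated with 1 µM forskolin plus 1 µM (R)-(+)-8-OH-DPAT alongside test ligand, 30 min at room temperature. cAMP by LANCE Ultra TR-FRET after lysis, 1 h.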

T2 sequence (P34969 whole entry): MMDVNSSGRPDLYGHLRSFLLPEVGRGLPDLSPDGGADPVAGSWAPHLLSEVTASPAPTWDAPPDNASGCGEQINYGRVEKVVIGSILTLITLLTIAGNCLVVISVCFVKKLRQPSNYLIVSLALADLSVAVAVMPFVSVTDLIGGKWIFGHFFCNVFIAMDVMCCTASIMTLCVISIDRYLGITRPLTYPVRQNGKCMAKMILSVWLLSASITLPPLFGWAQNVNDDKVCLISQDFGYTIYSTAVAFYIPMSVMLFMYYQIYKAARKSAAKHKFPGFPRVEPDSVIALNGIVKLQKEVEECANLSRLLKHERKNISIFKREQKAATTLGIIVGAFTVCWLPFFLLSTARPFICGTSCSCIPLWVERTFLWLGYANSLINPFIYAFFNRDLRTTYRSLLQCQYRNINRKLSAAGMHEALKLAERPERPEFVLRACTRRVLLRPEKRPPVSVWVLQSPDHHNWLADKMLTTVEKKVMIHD

Row | Ki [1] [µM] | Ki [2] [µM] | inhibition [3] [%] | inhibition [4] [%] | SMILES
1 | 0.0247 | 0.276 | – | – | Cc1nc(OCCCCCN2CCN(c3ccccc3)CC2)c2ccccc2n1
2 | 0.0335 | 0.143 | – | – | c1ccc(-c2cc(OCCCCCN3CCN(c4ccccc4)CC3)ncn2)cc1
3 | 0.00696 | 0.0235 | 5.5 | 6 | CCOc1ccccc1N1CCN(CCCCCOc2cc(-c3ccccc3)ncn2)CC1
4 | 0.772 | 1.33 | – | – | O=c1cc(-c2ccccc2)ncn1CCCCCN1CCN(Cc2ccccc2)CC1
5 | 0.0186 | 0.0537 | – | – | Cc1nc2ccccc2c(=O)n1CCCCCN1CCN(c2ccccc2)CC1
6 | 0.0259 | 0.0451 | – | – | CCOc1ccccc1N1CCN(CCCCCn2cnc(-c3ccccc3)cc2=O)CC1
7 | 0.1 | 0.327 | – | – | Cc1nc2ccccc2c(=O)n1CCCCCN1CCN(c2ccc(Cl)cc2)CC1
8 | 0.167 | 1.31 | – | – | O=c1cc(-c2ccccc2)ncn1CCCCCN1CCN(c2ccc(Cl)cc2)CC1
9 | 0.0178 | 0.0947 | – | – | O=c1cc(-c2ccccc2)ncn1CCCCCN1CCN(c2cccc(Cl)c2)CC1
10 | 0.0521 | 0.181 | – | – | Cc1nc(OCCCCCN2CCN(c3ccc(Cl)cc3)CC2)c2ccccc2n1
11 | 0.0174 | 0.0448 | – | – | Clc1cccc(N2CCN(CCCCCOc3cc(-c4ccccc4)ncn3)CC2)c1
12 | 0.0903 | 1.38 | – | – | Clc1ccc(N2CCN(CCCCCOc3cc(-c4ccccc4)ncn3)CC2)cc1
13 | 0.00821 | 0.0351 | – | – | Cc1nc2ccccc2c(=O)n1CCCCCN1CCN(c2cccc(Cl)c2)CC1
14 | 0.111 | 0.613 | – | – | O=c1cc(-c2ccccc2)ncn1CCCCCN1CCN(c2ccccc2)CC1
15 | 1.03 | 0.99 | – | – | c1ccc(CN2CCN(CCCCCOc3cc(-c4ccccc4)ncn3)CC2)cc1
16 | – | – | 97 | – | CC1CCN(CC[C@H]2CCCN2S(=O)(=O)c2cccc(O)c2)CC1
17 | 0.00299 | 0.00842 | 19.5 | 18 | CCOc1ccccc1N1CCN(CCCCCn2c(C)nc3ccccc3c2=O)CC1
